# Where two headings read alike, the source gives them in different places.
# What was measured:
# [1] = test system: MDA-MB-231 breast cancer cell line; test: MTT cell viability assay, MDA-MB-231 breast cancer cells; type: cell-based, human; settings: read-out: IC50 on MDA-MB-231
# In short: (§1)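 Cells grown in DMEM with 10% FBS, 100 units/ml penicillin/streptomycin and 2 mM L-glutamine at 37 °C, 5% CO₂. 5 × 10³ cells/well were seeded and attached overnight, then given test compound at 0–200 μM for 48 h. MTT was added for 4 h at 37 °C and absorbance read at 570 nm. Viability was taken relative to untreated control cells. Mean ± SD from at least three independent experiments.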
# [2] = test system: T47D breast cancer cell line; test: MTT cell viability assay, T47D breast cancer cells; type: cell-based, human; settings: 48 h, read-out: IC50 on T47D
# In short: as §1
# [3] = test system: MDA-MB-231 breast cancer cells; settings: 0–100 μM; cited from earlier work
# [4] = test system: HaCaT human keratinocyte cell line; test: MTT cell viability assay, HaCaT control cells; type: cell-based; settings: 48 h, read-out: IC50 on HaCaT (human fibroblasts in text)
# In short: as §1
# [5] = test system: MCF-7 breast cancer cells; settings: 0–100 μM; cited from earlier work
Compound,"IC50 ([1]; Homo sapiens, MDA-MB-231, 48 h)","IC50 ([2]; Homo sapiens, T47D)",cytotoxic effect on MDA-MB-231 [3],"IC50 ([4]; Homo sapiens, HaCaT)",cytotoxic effect on MCF-7 [5],"IC50 ([1]; MTT, 48 h, 0–200 μM)","IC50 ([2]; MTT, 0–200 μM)","IC50 ([4]; MTT, 0–200 μM)"
"O=Cc1ccc(O)c(O)c1 [Compound 11, 3,4-dihydroxybenzaldehyde]",67.2 ± 5.72 µM,67.7 ± 5.9 µM,did not show an anticancer effect,115 ± 7.69 µM,did not show an anticancer effect,,,
"COc1cc([C@@H]2c3cc4c(cc3[C@@H](O[C@@H]3O[C@@H]5CO[C@@H](C)O[C@H]5[C@H](O)[C@H]3O)[C@H]3COC(=O)[C@H]23)OCO4)cc(OC)c1O [etoposide, reference compound]",,,,4.86 ± 0.35 µM,,,,
coelonin [Compound 10],,,,,,63.8 ± 10.3 µM,44.4 ± 2.7 µM,114 ± 7.65 µM

# — article PMC10883021 (ACS Omega, 2024)
